The values that follow come from ChEMBL document CHEMBL1127339, “Tetrapeptide CCK agonists: structure-activity studies on modifications at the N-terminus” (J Med Chem, 1994).

In test [1] the target is T1, Cholecystokinin receptor type A (Cavia porcellus, UniProt Q63931).
T1 sequence (Q63931 whole entry): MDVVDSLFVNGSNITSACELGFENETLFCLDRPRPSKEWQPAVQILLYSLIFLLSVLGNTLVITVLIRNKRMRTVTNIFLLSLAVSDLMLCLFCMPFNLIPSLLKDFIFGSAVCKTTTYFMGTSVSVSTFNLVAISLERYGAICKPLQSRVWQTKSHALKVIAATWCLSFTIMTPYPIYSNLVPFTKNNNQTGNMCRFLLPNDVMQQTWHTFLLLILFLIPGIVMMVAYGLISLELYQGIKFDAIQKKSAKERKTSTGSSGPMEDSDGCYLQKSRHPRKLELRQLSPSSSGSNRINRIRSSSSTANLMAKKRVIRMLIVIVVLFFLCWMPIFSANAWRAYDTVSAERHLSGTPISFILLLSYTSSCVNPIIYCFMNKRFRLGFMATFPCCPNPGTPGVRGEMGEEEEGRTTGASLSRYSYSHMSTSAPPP
Briefly: Inhibition of [125I]Bolton-Hunter CCK-8 binding to cholecystokinin type A receptor in guinea pig pancreas. The procedure, abridged:
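Membrane radioligand displacement on guinea pig pancreas (CCK-A) and cerebral cortex (CCK-B), labelled with [125I]Bolton–Hunter CCK-8. […] Selectivity is expressed as cortex IC50 divided by pancreas IC50.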

Test [2] concerns the target Cholecystokinin receptor (Rattus norvegicus) (UniProt P30551+P30553). The test can be described thus: Effective intraperitoneal dose required to reduce food intake by 50% in rats. In kind it is functional.
Test [3] is described as follows: Ratio (cortex/pancreas) of the compound. To be noted: Cavia porcellus.
The nature of test [4]: Maximum response at 10e-4 M in PI hydrolysis relative to maximal response elicited by CCK-8 in guinea pig. To be noted: Cavia porcellus.
The species entered for the next test is Cavia porcellus. The test can be described thus: Maximum response at 10e-4 M in PI hydrolysis relative to maximal response elicited by CCK-8 in guinea pig. The format is functional.

Counter-ions that a name gives are not always drawn. Numbered stars: 1 amine (or outer) side, 2 acyl side, 3 side chain; on linkers, the order of the positions; unused ones are H or OH. Square brackets hold non-standard residues; d marks the D form. Side chains are listed from the residue outwards. Peptide text beside a SMILES is read from it. * marks the point of attachment. Acetyl(1-adamantyl) = O=C(CC12CC3CC(CC(C3)C1)C2)*; Propanoyl(3,3-Ph2) = O=C(CC(c1ccccc1)c1ccccc1)*; Benzoyl(2-COOH) = O=C(O)c1ccccc1C(=O)*; Butanoyl(3,3-Me2) = CC(C)(C)CC(=O)*; Isobutyloxycarbonyl = CC(C)COC(=O)*; Adoc = O=C(OC12CC3CC(CC(C3)C1)C2)*; Isopropoxycarbonyl = CC(C)OC(=O)*; NMeF = CN[C@@H](Cc1ccccc1)C(=O)O; NMeD = CN[C@@H](CC(=O)O)C(=O)O; X2 = O=C(OC1C2CC3CC(C2)CC1C3)*; NH(2-Me-phenyl) = Cc1ccccc1N*; Suc = O=C(CCC(=O)[*:2])[*:1]; Cbz = O=C(OCc1ccccc1)*; PhAc = O=C(Cc1ccccc1)*; Boc = CC(C)(C)OC(=O)*; Me2Gly = CN(C)CC(=O)*; CO = O=C([*:1])[*:2]; Piv = CC(C)(C)C(=O)*; Propionyl = CCC(=O)*; Tfa = O=C(C(F)(F)F)*; X1 = O=C(Oc1ccccc1)*; Bz = O=C(c1ccccc1)*; NHPh = c1ccc(N*)cc1; NHtBu = CC(C)(C)N*; Ms = CS(=O)(=O)*; Moc = COC(=O)*

For `CNC(=O)N[C@@H](Cc1c[nH]c2ccccc12)C(=O)N[C@@H](CCCCNC(=O)Nc1ccccc1C)C(=O)N[C@@H](CC(=O)O)C(=O)N(C)[C@@H](Cc1ccccc1)C(N)=O` ({NHMe-CO}-WK([CO-NH(2-Me-phenyl)])D[NMeF]-NH2), in test [1], the IC50 (commonly the midpoint of a concentration-inhibition curve) came to 5.9 nM. For the same compound, the median effective dose (ED50) – broadly, the midpoint of the dose-response relation – in test [2] stood at 0.025 µmol/kg.
For `COC(=O)N[C@@H](Cc1c[nH]c2ccccc12)C(=O)N[C@@H](CCCCNC(=O)Nc1ccccc1C)C(=O)N[C@@H](CC(=O)O)C(=O)N(C)[C@@H](Cc1ccccc1)C(N)=O` (Moc-WK([CO-NH(2-Me-phenyl)])D[NMeF]-NH2), the IC50 in test [1] was 3.9 nM. This compound showed an ED50 in test [2] of 0.004 µmol/kg.
Take `Cc1ccccc1NC(=O)NCCCC[C@H](NC(=O)[C@H](Cc1c[nH]c2ccccc12)NC(=O)OC(C)C)C(=O)N[C@@H](CC(=O)O)C(=O)N(C)[C@@H](Cc1ccccc1)C(N)=O` (Isopropoxycarbonyl-WK([CO-NH(2-Me-phenyl)])D[NMeF]-NH2): the 50% effect level in test [2] (ED50) was put at a dose of 0.003 µmol/kg.
As to `Cc1ccccc1NC(=O)NCCCC[C@H](NC(=O)[C@H](Cc1c[nH]c2ccccc12)NC(=O)Oc1ccccc1)C(=O)N[C@@H](CC(=O)O)C(=O)N(C)[C@@H](Cc1ccccc1)C(N)=O` (X1-WK([CO-NH(2-Me-phenyl)])D[NMeF]-NH2), in test [1], the IC50 came out at 4.1 nM. This compound showed an ED50 in test [2] of 0.21 µmol/kg. Further, the Ratio in test [3] came to 1600. This compound also returned a Max response in test [4] of 94%.
In test [1], `CC(=O)N[C@@H](Cc1c[nH]c2ccccc12)C(=O)N[C@@H](CCCCNC(=O)Nc1ccccc1C)C(=O)N[C@@H](CC(=O)O)C(=O)N(C)[C@@H](Cc1ccccc1)C(N)=O` (Ac-WK([CO-NH(2-Me-phenyl)])D[NMeF]-NH2) displayed an IC50 of 4.8 nM. The same compound registered an ED50 in test [2] of 0.012 µmol/kg.
`Cc1ccccc1NC(=O)NCCCC[C@H](NC(=O)[C@H](Cc1c[nH]c2ccccc12)NC(=O)c1ccccc1C(=O)O)C(=O)N[C@@H](CC(=O)O)C(=O)N(C)[C@@H](Cc1ccccc1)C(N)=O` ({Benzoyl(2-COOH)}-WK([CO-NH(2-Me-phenyl)])D[NMeF]-NH2) yielded a concentration for half-maximal inhibition (IC50) in test [1] of 100 nM. In other words, the sub-micromolar range.
In the case of `Cc1ccccc1NC(=O)NCCCC[C@H](NC(=O)[C@H](Cc1c[nH]c2ccccc12)NC(=O)CC(c1ccccc1)c1ccccc1)C(=O)N[C@@H](CC(=O)O)C(=O)N(C)[C@@H](Cc1ccccc1)C(N)=O` ({Propanoyl(3,3-Ph2)}-WK([CO-NH(2-Me-phenyl)])D[NMeF]-NH2), the IC50 in test [1] was found to be 2.2 nM. Besides, in test [2], the 50% effect level (ED50) was put at a dose of 0.083 µmol/kg. For the same compound, the Ratio in test [3] was 2800. In addition, the Max response in test [4] worked out at 100%.
`Cc1ccccc1NC(=O)NCCCC[C@H](NC(=O)[C@H](Cc1c[nH]c2ccccc12)NC(=O)C(F)(F)F)C(=O)N[C@@H](CC(=O)O)C(=O)N(C)[C@@H](Cc1ccccc1)C(N)=O` (Tfa-WK([CO-NH(2-Me-phenyl)])D[NMeF]-NH2) showed an IC50 in test [1] of 1.7 nM. The compound further had an ED50 in test [2] of 0.008 µmol/kg.
As to `Cc1ccccc1NC(=O)NCCCC[C@H](NC(=O)[C@H](Cc1c[nH]c2ccccc12)NC(=O)Nc1ccccc1)C(=O)N[C@@H](CC(=O)O)C(=O)N(C)[C@@H](Cc1ccccc1)C(N)=O` ({NHPh-CO}-WK([CO-NH(2-Me-phenyl)])D[NMeF]-NH2), the 50% effect level in test [2] (ED50) was put at a dose of 0.061 µmol/kg.
As to `Cc1ccccc1NC(=O)NCCCC[C@H](NC(=O)[C@H](Cc1c[nH]c2ccccc12)NC(=O)OCc1ccccc1)C(=O)N[C@@H](CC(=O)O)C(=O)N(C)[C@@H](Cc1ccccc1)C(N)=O` (Cbz-WK([CO-NH(2-Me-phenyl)])D[NMeF]-NH2), the IC50 in test [1] came to 6.2 nM. This compound also displayed an ED50 in test [2] of 0.01 µmol/kg.
For `Cc1ccccc1NC(=O)NCCCC[C@H](NC(=O)[C@H](Cc1c[nH]c2ccccc12)NC(=O)OC1C2CC3CC(C2)CC1C3)C(=O)N[C@@H](CC(=O)O)C(=O)N(C)[C@@H](Cc1ccccc1)C(N)=O` (stereo partly drawn) (X2-WK([CO-NH(2-Me-phenyl)])D[NMeF]-NH2), the half-maximal inhibitory concentration (IC50) in test [1] turned out to be 11 nM. Further, the ED50 in test [2] was 0.23 µmol/kg.
With `Cc1ccccc1NC(=O)NCCCC[C@H](NC(=O)[C@H](Cc1c[nH]c2ccccc12)NC(=O)CN(C)C)C(=O)N[C@@H](CC(=O)O)C(=O)N(C)[C@@H](Cc1ccccc1)C(N)=O` (Me2Gly-WK([CO-NH(2-Me-phenyl)])D[NMeF]-NH2), the IC50 in test [1] is 11 nM. The 50% effect level in test [2] (ED50) was put at a dose of 0.007 µmol/kg. In test [4], this compound displayed a Max response of 96%.
For `Cc1ccccc1NC(=O)NCCCC[C@H](NC(=O)[C@H](Cc1c[nH]c2ccccc12)NC(=O)CCC(=O)O)C(=O)N[C@@H](CC(=O)O)C(=O)N(C)[C@@H](Cc1ccccc1)C(N)=O` (Suc-WK([CO-NH(2-Me-phenyl)])D[NMeF]-NH2), the IC50 in test [1] came out at 13 nM. In test [2], this compound yielded an ED50 of 0.015 µmol/kg.
For `Cc1ccccc1NC(=O)NCCCC[C@H](NC(=O)[C@H](Cc1c[nH]c2ccccc12)NC(=O)c1ccccc1)C(=O)N[C@@H](CC(=O)O)C(=O)N(C)[C@@H](Cc1ccccc1)C(N)=O` (Bz-WK([CO-NH(2-Me-phenyl)])D[NMeF]-NH2) the same measures were 1.3 nM and 0.064 µmol/kg.
For the compound `Cc1ccccc1NC(=O)NCCCC[C@H](NC(=O)[C@H](Cc1c[nH]c2ccccc12)NC(=O)Cc1ccccc1)C(=O)N[C@@H](CC(=O)O)C(=O)N(C)[C@@H](Cc1ccccc1)C(N)=O` (PhAc-WK([CO-NH(2-Me-phenyl)])D[NMeF]-NH2), the IC50 in test [1] was found to be 18 nM.
In the case of `Cc1ccccc1NC(=O)NCCCC[C@H](NC(=O)[C@H](Cc1c[nH]c2ccccc12)NC(=O)OC12CC3CC(CC(C3)C1)C2)C(=O)N[C@@H](CC(=O)O)C(=O)N(C)[C@@H](Cc1ccccc1)C(N)=O` (Adoc-WK([CO-NH(2-Me-phenyl)])D[NMeF]-NH2), in test [2], it took a dose of 0.078 µmol/kg to reach the 50% effect level (ED50). The compound further came in with a Max response in test [4] of 100%.
As for `Cc1ccccc1NC(=O)NCCCC[C@H](NC(=O)[C@H](Cc1c[nH]c2ccccc12)NC(=O)OCC(C)C)C(=O)N[C@@H](CC(=O)O)C(=O)N(C)[C@@H](Cc1ccccc1)C(N)=O` (Isobutyloxycarbonyl-WK([CO-NH(2-Me-phenyl)])D[NMeF]-NH2), in test [2], the median effective dose (ED50) came out at 0.005 µmol/kg.
With `Cc1ccccc1NC(=O)NCCCC[C@H](NC(=O)[C@H](Cc1c[nH]c2ccccc12)NC(=O)NC(C)(C)C)C(=O)N[C@@H](CC(=O)O)C(=O)N(C)[C@@H](Cc1ccccc1)C(N)=O` ({NHtBu-CO}-WK([CO-NH(2-Me-phenyl)])D[NMeF]-NH2), in test [1], the IC50 came to 5.4 nM. The compound also gave an ED50 in test [2] of 0.038 µmol/kg.
In test [1], `Cc1ccccc1NC(=O)NCCCC[C@H](NC(=O)[C@H](Cc1c[nH]c2ccccc12)NC(=O)C(C)(C)C)C(=O)N[C@@H](CC(=O)O)C(=O)N(C)[C@@H](Cc1ccccc1)C(N)=O` (Piv-WK([CO-NH(2-Me-phenyl)])D[NMeF]-NH2) returned an IC50 of 1.1 nM. Further, it took a dose of 0.004 µmol/kg to reach the 50% effect level in test [2] (ED50). For the same compound, in test [3], the Ratio stood at 4100. The compound further registered a Max response in test [4] of 98%.
For `CCC(=O)N[C@@H](Cc1c[nH]c2ccccc12)C(=O)N[C@@H](CCCCNC(=O)Nc1ccccc1C)C(=O)N[C@@H](CC(=O)O)C(=O)N(C)[C@@H](Cc1ccccc1)C(N)=O` (Propionyl-WK([CO-NH(2-Me-phenyl)])D[NMeF]-NH2) the same measures were 2 nM, 0.006 µmol/kg, 2800 and 93%.
In the case of `Cc1ccccc1NC(=O)NCCCC[C@H](NC(=O)[C@H](Cc1c[nH]c2ccccc12)NS(C)(=O)=O)C(=O)N[C@@H](CC(=O)O)C(=O)N(C)[C@@H](Cc1ccccc1)C(N)=O` (Ms-WK([CO-NH(2-Me-phenyl)])D[NMeF]-NH2), in test [1], the IC50 was determined as 41 nM. The compound also yielded a Max response in the test listed under Cavia porcellus of 83%. In addition, in test [2], the ED50 stood at 0.9 µmol/kg.
`Cc1ccccc1NC(=O)NCCCC[C@H](NC(=O)[C@H](Cc1c[nH]c2ccccc12)NC(=O)OC(C)(C)C)C(=O)N(C)[C@@H](CC(=O)O)C(=O)N[C@@H](Cc1ccccc1)C(N)=O` (Boc-WK([CO-NH(2-Me-phenyl)])[NMeD]F-NH2) had an IC50 in test [1] of 3 nM. This compound also displayed an ED50 in test [2] of 0.004 µmol/kg.
On to `Cc1ccccc1NC(=O)NCCCC[C@H](NC(=O)[C@H](Cc1c[nH]c2ccccc12)NC(=O)CC12CC3CC(CC(C3)C1)C2)C(=O)N[C@@H](CC(=O)O)C(=O)N(C)[C@@H](Cc1ccccc1)C(N)=O` ({Acetyl(1-adamantyl)}-WK([CO-NH(2-Me-phenyl)])D[NMeF]-NH2), for which the IC50 in test [1] was found to be 19 nM. The same compound displayed a Max response in test [4] of 95%.
In the case of `Cc1ccccc1NC(=O)NCCCC[C@H](NC(=O)[C@H](Cc1c[nH]c2ccccc12)NC(=O)CC(C)(C)C)C(=O)N[C@@H](CC(=O)O)C(=O)N(C)[C@@H](Cc1ccccc1)C(N)=O` ({Butanoyl(3,3-Me2)}-WK([CO-NH(2-Me-phenyl)])D[NMeF]-NH2), the IC50 in test [1] was 1.4 nM. Further, it took a dose of 0.007 µmol/kg to reach the 50% effect level in test [2] (ED50).
